pEC50: −log10 of the molar value. The source made the active and inactive calls. The calls are words filed in the database; no cut-off is given here.
Tests used:
MCF7 [1] = experiment: Cell cycle arrest in human MCF7 cells assessed as accumulation of cells at G2/M phase at EC50 after 24 hrs under UV-irradiation by propidium iodide staining-based flow cytometric analysis (reference value: 26.3%); type: functional
MCF7 [2] = experiment: Cell cycle arrest in human MCF7 cells assessed as accumulation of cells at subG1 phase at EC75 after 24 hrs under UV-irradiation by propidium iodide staining-based flow cytometric analysis (reference value: 4.8%); type: functional
MCF7 [3] = experiment: Induction of lysosomal activation in human MCF7 cells at 2 uM after 20 mins in presence of UV irradiation by Lysotracker Green DND 26 staining-based confocal microscopic analysis; type: functional, cell-based
Procedure, shortened: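 MCF7 cells (4x10⁵) on glass slides were loaded with LysoTracker Green DND-26 (175 nM) for 45 min in phenol-red-free, serum-free medium, before 2 µM compound with or without UV activation. Cells were fixed in 2% PFA 20 min or 2 h after UV and imaged confocally (ex 488 nm, em 500–530 nm). Controls were untreated cells with and without irradiation, and cells given PMA (400 nM).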

MCF7 [4] = experiment: Cell cycle arrest in human MCF7 cells assessed as accumulation of cells at G2/M phase at EC75 after 24 hrs under UV-irradiation by propidium iodide staining-based flow cytometric analysis (reference value: 26.3%); type: functional
MCF7 [5] = experiment: Cell cycle arrest in human MCF7 cells assessed as accumulation of cells at subG1 phase at EC50 after 24 hrs under UV-irradiation by propidium iodide staining-based flow cytometric analysis (reference value: 4.8%); type: functional
MCF7 [6] = experiment: Induction of mitochondrial dysfunction in human MCF7 cells assessed as perinuclear clustering at 2 uM after 20 mins in presence of UV irradiation by Mitotracker Orange CMTM-ROS staining-based confocal microscopic analysis; type: functional, cell-based
Procedure, shortened: (§1)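 MCF7 cells (4x10⁵) were plated on glass slides for 24 h. They were then loaded with MitoTracker Orange CMTM-ROS (150 nM) for 45 min in phenol-red-free, serum-free medium, before 2 µM compound and UV photoactivation. Cells were fixed in 2% PFA 20 min or 2 h after UV and imaged confocally (ex 543 nm, em 560–620 nm). PMA (400 nM) served as ROS-inducer control.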

MCF7 [7] = experiment: Induction of mitochondrial dysfunction in human MCF7 cells assessed as organelle swelling at 2 uM after 120 mins in presence of UV irradiation by Mitotracker Orange CMTM-ROS staining-based confocal microscopic analysis; type: functional, cell-based; procedure, shortened: as §1
[8] = Drug localization in cytoplasm of human MCF7 cells at 2 uM measured after 30 to 60 mins by confocal microscopic analysis; type: ADME, subcellular; details: mcf7, 2 µM
MCF7 [9] = experiment: Cell cycle arrest in human MCF7 cells assessed as accumulation of cells at S phase at EC75 after 24 hrs under UV-irradiation by propidium iodide staining-based flow cytometric analysis (reference value: 24.7%); type: functional
MCF7 [10] = experiment: Cell cycle arrest in human MCF7 cells assessed as accumulation at G0/G1 phase at EC25 after 24 hrs under UV-irradiation by propidium iodide staining-based flow cytometric analysis (reference value: 44.2%); type: functional
MCF-10A = experiment: Phototoxicity against human MCF10A cells preincubated for 5 mins followed by compound washout and subsequent UV irradiation at 1.5 J/cm2 for 5 mins measured after 72 hrs by MTT assay; type: cell-based; details: light or radiation study
Procedure, shortened: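 Compounds were diluted in DMSO (0.5% final), applied in triplicate for 5 min, then washed out with PBS. After medium removal, cells were irradiated on ice for 5 min at 365 nm (1.5 J/cm²) and then kept 72 h at 37 °C. Viability was read by MTT at 540 nm and expressed relative to 0.5% DMSO controls given the same treatment. EC50 is the concentration killing 50%, as the mean ± SD of at least three experiments.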

[11] = Dark toxicity against human A375 cells preincubated for 5 mins followed by compound washout and measured after 72 hrs by MTT assay; type: cell-based, A-375
Procedure, shortened: (§2)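 Cells were plated and allowed to attach overnight. Compounds were diluted in DMSO (0.5% final), with each concentration in triplicate, and applied for 5 min. Cells were then washed in PBS and given fresh medium. Without irradiation, cells were held 72 h at up to 50 μM. MTT (5 mg/mL stock) was added for 4 h, crystals were dissolved in SDS/HCl overnight, and absorbance was read at 540 nm. CC50 is the concentration killing 50% of cells, taken as the mean of at least three experiments.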

[12] = Dark toxicity against human HT-29 cells preincubated for 5 mins followed by compound washout and measured after 72 hrs by MTT assay; type: cell-based; procedure, shortened: as §2
[13] = Phototoxicity index, ratio of CC50 for human MCF10A cells to EC50 for human MCF10A cells under UV irradiation at 1.5 J/cm2; type: cell-based, MCF-10A; details: read-out: Ratio CC50/EC50
MCF7 [14] = experiment: Induction of ROS generation in human MCF7 cells at 0.5 to 2 uM preincubated for 30 mins followed by irradiation at 1.5 J/cm2 for 2 hrs by H2DCFDA probe-based fluorescence assay (reference value: 100%); type: functional
Procedure, shortened: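 MCF7 cells (3x10⁴) were plated 24 h ahead to reach 80–90% confluence. Compounds were applied for 30 min in phenol-red-free, serum-free medium, and H2DCFDA (10 µM) was added 15 min before irradiation (1.5 J/cm², ~365 nm) or no irradiation. DCF fluorescence (485/535 nm) was read 2 h after light and expressed relative to untreated controls (100%). PMA (400 nM) served as positive control; three independent experiments.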

MCF7 [15] = experiment: Cell cycle arrest in human MCF7 cells assessed as accumulation of cells at G0/G1 phase at EC75 after 24 hrs under UV-irradiation by propidium iodide staining-based flow cytometric analysis (reference value: 44.2%); type: functional
A-375 = experiment: Phototoxicity index, ratio of CC50 for human A375 cells to EC50 for human A375 cells under UV irradiation at 1.5 J/cm2
[16] = Solubility of the compound in DMSO; type: physicochemical

Drug uptake [8]: Active
solubility [16]: Soluble
Compound: COc1ccc(-c2nc3c(nc(C)c4ccc(-c5ccccc5)nc43)o2)cc1
Activity (MCF7 [1]): 26.9%
Activity (MCF7 [2]): 4.4%
Activity (MCF7 [3]): Active
Activity (MCF7 [4]): 26.9%
Activity (MCF7 [5]): 4.4%
Activity (MCF7 [6]): Active
Activity (MCF7 [7]): Active
Activity (MCF7 [9]): 26.3%
Activity (MCF7 [10]): 44.1%
pEC50 (MCF-10A): 6.06
CC50 at 72 h [11]: > 50 µM
CC50 at 72 h [12]: > 50 µM
selectivity ratio [13]: > 58
Activity (MCF7 [14]): 227%
Activity (MCF7 [15]): 42.4%
Ratio CC50/EC50 (A-375): >4545

— ChEMBL document CHEMBL4325899, “Synthesis and photocytotoxic activity of [1,2,3]triazolo[4,5-h][1,6]naphthyridines and [1,3]oxazolo[5,4-h][1,6]naphthyridines” (Eur J Med Chem, 2019)
